According to ChEMBL document CHEMBL1148576, “Identification of potent water soluble purine-scaffold inhibitors of the heat shock protein 90” (J Med Chem, 2006):

Experiments:
MRC5 = test: Cytotoxicity against normal lung fibroblast MRC5 cell line; assay type: functional, cell-based; conditions: Homo sapiens
How it was run: (§1)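 Sulforhodamine B growth assay. Plating densities were 6000 (SKBr3), 8000 (MDA-MB-468) or 10,000 (MRC-5) cells/well, attached overnight. Drug, added in triplicate, was 1:1 serially diluted with DMSO or PBS vehicle. Exposure lasted 72 h, then cells were fixed with TCA and stained with 0.4% SRB.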

[1] = target: T1, Heat shock protein HSP 90-beta (Homo sapiens, UniProt P08238); test: Inhibitory activity against Hsp90 in human breast cancer SKBr3 cell line; assay type: cell-based
T1 sequence (P08238 whole entry): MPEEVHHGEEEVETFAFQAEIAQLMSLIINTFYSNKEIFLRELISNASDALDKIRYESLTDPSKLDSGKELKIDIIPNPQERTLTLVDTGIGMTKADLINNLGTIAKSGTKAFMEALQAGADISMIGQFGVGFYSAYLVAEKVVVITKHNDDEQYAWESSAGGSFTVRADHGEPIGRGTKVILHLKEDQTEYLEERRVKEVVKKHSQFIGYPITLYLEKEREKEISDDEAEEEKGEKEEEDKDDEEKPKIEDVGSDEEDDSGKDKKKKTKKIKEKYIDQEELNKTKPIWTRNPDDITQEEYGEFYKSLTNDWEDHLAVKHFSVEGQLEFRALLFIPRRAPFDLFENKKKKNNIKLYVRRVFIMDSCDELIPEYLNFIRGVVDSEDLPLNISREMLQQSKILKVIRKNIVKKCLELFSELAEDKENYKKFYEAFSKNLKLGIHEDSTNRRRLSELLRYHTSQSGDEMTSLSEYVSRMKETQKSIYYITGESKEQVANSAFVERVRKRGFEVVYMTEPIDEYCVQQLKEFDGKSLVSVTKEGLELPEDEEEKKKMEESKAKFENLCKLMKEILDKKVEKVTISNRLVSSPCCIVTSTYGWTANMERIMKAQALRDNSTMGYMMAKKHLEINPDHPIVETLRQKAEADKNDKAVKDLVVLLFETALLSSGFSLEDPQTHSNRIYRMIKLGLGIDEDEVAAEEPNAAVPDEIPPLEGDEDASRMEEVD

[2] = target: T1, Heat shock protein HSP 90-beta; test: Inhibition of Her2 degradation in human breast cancer SKBr3 cell line; assay type: functional, cell-based
How it was run: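 Fixed in cold methanol, blocked, then probed overnight at 4 °C with anti-Her2, then HRP anti-rabbit and ECL luminescence. Normal rabbit IgG background was subtracted.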

[3] = target: T1, Heat shock protein HSP 90-beta; test: Inhibitory activity against Hsp90 in human breast cancer MDA-MB-468 cell line; assay type: cell-based
MDA-MB-468 [4] = test: Growth inhibition in human breast cancer MDA-MB-468 cell line using SRB; assay type: functional, cell-based; how it was run: as §1
MDA-MB-468 [5] = test: Antimitotic activity in human breast cancer MDA-MB-468 cell line; assay type: functional, cell-based
How it was run: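 MDA-MB-468 cells seeded at 8000/well, attached overnight, then exposed to drug or DMSO vehicle for 24 h at 37 °C, 5% CO2. Cells fixed in cold methanol, blocked, then probed with Tg-3 antibody against mitotically phosphorylated nucleolin, followed by HRP anti-mouse IgM and ECL luminescence. IC50 taken as the concentration that doubles luminescence over vehicle.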

SK-BR-3 = test: Growth inhibition in human breast cancer SKBr3 cell line using SRB; assay type: functional, cell-based
[6] = Solubility in water; assay type: physicochemical
[7] = target: Heat shock protein HSP 90 (Mus musculus); test: Binding affinity to Hsp90 in mouse lung tissue
[8] = target: Heat shock protein HSP 90 (Mus musculus); test: Binding affinity to Hsp90 in mouse heart tissue

SMILES	EC50 [1] [nM]	IC50 [2] [nM]	EC50 [3] [nM]	IC50 (MDA-MB-468 [4]) [nM]	IC50 (MDA-MB-468 [5]) [nM]	IC50 (SK-BR-3) [nM]	solubility [6] [µg/mL]	EC50 [7] [nM]	EC50 [8] [nM]	IC50 (MRC5) [nM]
C#CCCCn1c(Cc2cc3c(cc2Cl)OCO3)nc2c(N)nc(F)nc21	77.2	300	51.2	440	450	250	–	–	–	–
C#CCCCn1c(Cc2cc(OC)c(OC)cc2Cl)nc2c(N)nc(F)nc21	4600	30000	4500	27300	> 50000	20600	–	–	–	–
C#CCCCn1c(Cc2cc3c(cc2Br)OCO3)nc2c(N)nc(F)nc21	56.5	210	30.5	350	310	215	–	–	–	–
C#CCCCn1c(Cc2cc(OC)c(OC)cc2Br)nc2c(N)nc(F)nc21	> 15000	> 50000	> 15000	> 50000	> 50000	55000	–	–	–	–
C#CCCCn1c(Cc2cc(OC)c(OC)cc2I)nc2c(N)nc(F)nc21	> 15000	> 50000	> 15000	> 50000	> 50000	> 50000	–	–	–	–

Now from value to compound, other results behind:

EC50 [1] [nM]	IC50 [2] [nM]	EC50 [3] [nM]	IC50 (MDA-MB-468 [4]) [nM]	IC50 (MDA-MB-468 [5]) [nM]	IC50 (SK-BR-3) [nM]	solubility [6] [µg/mL]	EC50 [7] [nM]	EC50 [8] [nM]	SMILES	IC50 (MRC5) [nM]
50.4	80	39.1	90	100	45	> 5000	2400	6900	CC(C)NCCCn1c(Cc2cc3c(cc2I)OCO3)nc2c(N)nc(F)nc21	> 5000
50.4	365	77.1	560	530	–	–	–	–	C#CCCCn1c(Sc2cc3c(cc2Br)OCO3)nc2c(N)ncnc21	–
–	–	–	58	70	–	> 5000	–	–	CC(C)NCCCn1c(Sc2cc3c(cc2I)OCO3)nc2c(N)ncnc21 [PU-H71]	1000
22.3	90	23.7	150	180	90	–	–	–	C#CCCCn1c(Cc2cc3c(cc2I)OCO3)nc2c(N)nc(F)nc21	–
10.8	100	10.9	170	184	90	–	–	–	C#CCCCn1c(Sc2cc3c(cc2I)OCO3)nc2c(N)ncnc21	–
–	–	–	270	375	142	> 5000	–	–	CC(C)NCCCn1c(Sc2cc3c(cc2Br)OCO3)nc2c(N)ncnc21	–
